Measurements as given in ChEMBL document CHEMBL1275277, “Synthesis of bioactive polyheterocyclic ring systems as 5α-reductase inhibitors” (Eur J Med Chem, 2010).

What was measured:
Rattus norvegicus [1] = experiment: Inhibition of 5-alpha-reductase activity in sc dosed Sprague-Dawley rat assessed as effect on serum steroid level administered on postnatal third day measured after 7 weeks of age by radioimmunoassay; format: functional
Summary of the method: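 Male Sprague–Dawley rats, 12 per group, given compound sc in 5% Tween 80 in water from postnatal day 3 until 7 weeks of age. Vehicle-treated negative control; anastrozole as positive control. Serum testosterone and DHT measured by RIA after ether extraction, using specific antisera and tritiated tracer, 24 h at 4 °C. Levels read from a standard curve and compared with vehicle controls to give ED50.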

Rattus norvegicus [2] = experiment: Acute toxicity in sc dosed albino rat; format: organism-based; settings: in vivo
Summary of the method: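 Male albino rats were injected with increasing doses of each agent. LD50 and LD90, the doses killing 50% and 90% of the animals, were calculated by a published method.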

Rattus norvegicus [3] = experiment: Inhibition of 5-alpha-reductase activity in sc dosed Sprague-Dawley rat assessed as effect on serum steroid level administered on postnatal third day measured after 7 weeks of age by radioimmunoassay relative to anastrozole; format: functional

Row | SMILES | ED50 (Rattus norvegicus [1]) [µg/kg] | LD50 (Rattus norvegicus [2]) [µg/kg] | LD90 (Rattus norvegicus [2]) [µg/kg] | fold change (FC) (Rattus norvegicus [3])
1 | CC(C)(C#N)c1cc(Cn2cncn2)cc(C(C)(C)C#N)c1 [ANASTROZOLE] | 1.09 | 2.415 | 3.69 | –
2 | CCOC(=O)C1=NN(c2ccc(C)cc2)C2=NC3=C(CN(CC)C/C3=C\c3ccc(C)cc3)C(c3ccc(C)cc3)N12 (configuration not stated) | 1 | 224.33 | 514.33 | 1.09
3 | CCN1CC2=C(N=C3N(c4ccccc4)N=C(C(=O)Nc4ccccc4)N3C2c2ccc(C)cc2)/C(=C/c2ccc(C)cc2)C1 (configuration not stated) | 0.432 | 6534.45 | 1950.12 | 2.523
4 | CCN1CC2=C(N=C3N(c4ccccc4)N=C(C(C)=O)N3C2c2ccc(C)cc2)/C(=C/c2ccc(C)cc2)C1 (configuration not stated) | 0.911 | 257.23 | 419.23 | 1.196
5 | CCN1C/C(=C\c2ccc(C)cc2)c2nc3[nH]c(=S)[nH]c(=O)c3c(-c3ccc(C)cc3)c2C1 | 0.795 | 447.88 | 937.34 | 1.371
6 | CCN1CC2=C(N=C3N(c4ccc(Cl)cc4)N=C(C(C)=O)N3C2c2ccc(C)cc2)/C(=C/c2ccc(C)cc2)C1 (configuration not stated) | 0.856 | 312.34 | 735.34 | 1.273
7 | CCN1CC2=C(N=C3N(c4ccc(C)cc4)N=C(C(=O)Nc4ccccc4)N3C2c2ccc(C)cc2)/C(=C/c2ccc(C)cc2)C1 (configuration not stated) | 0.925 | 236.28 | 417.34 | 1.178
8 | CCOC(=O)C1=NN(c2ccc(Cl)cc2)C2=NC3=C(CN(CC)C/C3=C\c3ccc(C)cc3)C(c3ccc(C)cc3)N12 (configuration not stated) | 0.441 | – | – | 2.472
9 | CCN1C/C(=C\c2ccc(C)cc2)c2nc3nc4n(c(=O)c3c(-c3ccc(C)cc3)c2C1)C(=O)CS4 | 0.766 | 516.56 | 1148.5 | 1.423
10 | CCN1CC2=C(NC(=S)NC2c2ccc(C)cc2)/C(=C/c2ccc(C)cc2)C1 (configuration not stated) | 1.88 | 222.23 | 434.76 | 0.5798
